Assays:
Assay type in all cases: ADME, organism-based
Set-up in all cases: dose 50 mg/kg, route intravenous
[1] = system: Homo sapiens; test: Clearance in infant during extracorporeal membrane oxygenation assessed as desacetylcefotaxime at 50 mg/kg, iv dosed 2 to 3 times per day as bolus dose; conditions: in vivo
Outline: (§1)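 Infants on ECMO (n=37; PNA 0.67–199 days; 2.0–6.2 kg). Cefotaxime given as an IV bolus (≤3 min) into the extracorporeal line after the oxygenator. Dosing: 50 mg/kg b.i.d. for PNA <1 week, 50 mg/kg t.i.d. for 1–4 weeks, 37.5 mg/kg q.i.d. for >4 weeks. Routine venous circuit samples (EDTA), including post-decannulation up to 24 h. Cefotaxime and desacetyl metabolite measured by LC-MS (LOQ 0.2 mg/liter). One-compartment NONMEM population model.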

[2] = system: Homo sapiens; test: Clearance in infant weighing 2 to 6.2 kg weight after extracorporeal membrane oxygenation assessed as desacetylcefotaxime at 50 mg/kg, iv dosed 2 to 3 times per day as bolus dose measured after 72 hrs; conditions: in vivo; outline: as §1
[3] = system: Homo sapiens; test: Clearance in infant weighing 2 to 6.2 kg weight assessed as desacetylcefotaxime at 50 mg/kg, iv dosed 2 to 3 times per day as bolus dose; conditions: in vivo; outline: as §1
[4] = Clearance in infant weighing 2 to 6.2 kg weight during extracorporeal membrane oxygenation at 50 mg/kg, iv dosed 2 to 3 times per day as bolus dose; conditions: human, in vivo; outline: as §1
[5] = Clearance in infant weighing 2 to 6.2 kg weight after extracorporeal membrane oxygenation at 50 mg/kg, iv dosed 2 to 3 times per day as bolus dose; conditions: human, in vivo; outline: as §1
[6] = Clearance in infant weighing 2 to 6.2 kg weight after extracorporeal membrane oxygenation at 50 mg/kg, iv dosed 2 to 3 times per day as bolus dose measured after 72 hrs; conditions: human, in vivo; outline: as §1
[7] = system: Homo sapiens; test: Clearance in infant weighing 2 to 6.2 kg weight after extracorporeal membrane oxygenation assessed as desacetylcefotaxime at 50 mg/kg, iv dosed 2 to 3 times per day as bolus dose; conditions: in vivo; outline: as §1
[8] = Clearance in infant weighing 2 to 6.2 kg weight at 50 mg/kg, iv dosed 2 to 3 times per day as bolus dose; conditions: human, in vivo; outline: as §1
[9] = Elimination half life in infant weighing 2 to 6.2 kg weight during extracorporeal membrane oxygenation at 50 mg/kg, iv dosed 2 to 3 times in a day bolus dose; conditions: human, in vivo, read-out: beta t1/2 (converted); outline: as §1
[10] = Clearance in infant during extracorporeal membrane oxygenation at 50 mg/kg, iv dosed 2 to 3 times per day as bolus dose; conditions: human, in vivo; outline: as §1
[11] = Volume of distribution in infant during extracorporeal membrane oxygenation at 50 mg/kg, iv dosed 2 to 3 times per day as bolus dose; conditions: human, in vivo; outline: as §1
[12] = system: Homo sapiens; test: Volume of distribution in infant during extracorporeal membrane oxygenation assessed as desacetylcefotaxime at 50 mg/kg, iv dosed 2 to 3 times per day as bolus dose; conditions: in vivo; outline: as §1
[13] = system: Homo sapiens; test: Elimination half life in infant weighing 2 to 6.2 kg weight during extracorporeal membrane oxygenation assessed as desacetylcefotaxime at 50 mg/kg, iv dosed 2 to 3 times per day as bolus dose; conditions: in vivo; outline: as §1

CO/N=C(\C(=O)N[C@@H]1C(=O)N2C(C(=O)O)=C(COC(C)=O)CS[C@H]12)c1csc(N)n1 [CEFOTAXIME]
CL [1]: 1.46 L/h | CL [2]: 1.38 L/h | CL [3]: 1.37 L/h | clearance [4]: 4.33 mL/min | clearance [5]: 3.67 mL/min | clearance [6]: 6.67 mL/min | CL [7]: 0.18 L/h | clearance [8]: 5 mL/min | half-life [9]: 1.6 h | clearance [10]: 6 mL/min | Vd [11]: 1.82 L | Vd [12]: 11 L | beta t1/2 [13]: 0.8 h

From ChEMBL document CHEMBL1255441, “Pharmacokinetics of cefotaxime and desacetylcefotaxime in infants during extracorporeal membrane oxygenation” (Antimicrob Agents Chemother, 2010)
